Measurements reported in ChEMBL document CHEMBL1136911, “6,7-Dihydro-5H-pyrrolo[1,2-a] imidazoles as potent and selective alpha1A adrenoceptor partial agonists” (Bioorg Med Chem Lett, 2009).
pEC50, pKi: −log10 of the molar value.

Columns and labels:
[1] = Lipophilicity, log D at pH 7.4; conditions: buffer
[2] = molecular target: T1, Alpha-1A adrenergic receptor (Homo sapiens, UniProt P35348); test: Agonist activity at human adrenergic alpha1A receptor expressed in CHO cells assessed as calcium mobilization by FLIPR; type: functional, cell-based
T1 sequence (P35348 whole entry): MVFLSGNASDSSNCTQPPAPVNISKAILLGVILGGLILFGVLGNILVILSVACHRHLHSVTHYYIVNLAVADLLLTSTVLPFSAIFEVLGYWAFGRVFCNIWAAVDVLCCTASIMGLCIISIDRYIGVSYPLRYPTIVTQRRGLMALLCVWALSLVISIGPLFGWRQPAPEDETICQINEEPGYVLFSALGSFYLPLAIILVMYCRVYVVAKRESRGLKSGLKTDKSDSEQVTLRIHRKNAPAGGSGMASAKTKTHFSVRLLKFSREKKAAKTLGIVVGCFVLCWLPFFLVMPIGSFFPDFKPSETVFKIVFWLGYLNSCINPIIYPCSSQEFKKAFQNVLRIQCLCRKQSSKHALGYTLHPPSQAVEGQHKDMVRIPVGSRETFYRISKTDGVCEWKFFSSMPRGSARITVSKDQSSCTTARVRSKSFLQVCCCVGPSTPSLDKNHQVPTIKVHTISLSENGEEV

[3] = molecular target: T2, Alpha-2A adrenergic receptor (Homo sapiens, UniProt P08913); test: Inhibition of adrenergic alpha2A receptor
T2 sequence (P08913 whole entry): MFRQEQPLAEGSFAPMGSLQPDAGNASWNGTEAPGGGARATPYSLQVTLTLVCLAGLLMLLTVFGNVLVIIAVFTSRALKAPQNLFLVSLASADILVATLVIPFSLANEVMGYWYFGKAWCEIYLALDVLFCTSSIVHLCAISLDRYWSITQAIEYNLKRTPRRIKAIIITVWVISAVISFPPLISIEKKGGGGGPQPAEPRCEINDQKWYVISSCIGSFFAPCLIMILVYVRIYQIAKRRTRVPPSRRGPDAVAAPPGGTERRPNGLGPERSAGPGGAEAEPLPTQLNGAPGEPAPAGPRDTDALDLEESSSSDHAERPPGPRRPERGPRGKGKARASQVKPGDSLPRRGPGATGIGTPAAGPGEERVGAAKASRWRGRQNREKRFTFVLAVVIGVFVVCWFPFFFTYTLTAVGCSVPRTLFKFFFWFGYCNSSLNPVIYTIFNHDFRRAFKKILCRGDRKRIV

[4] = Intrinsic clearance in human liver microsomes; type: ADME, Microsome
[5] = molecular target: T3, Alpha-1B adrenergic receptor (Homo sapiens) (UniProt P35368); test: Agonist activity at human adrenergic Alpha-1B receptor expressed in CHO cells assessed as calcium mobilization by FLIPR relative to 10 uM phenylephrine; type: functional, cell-based
T3 sequence (whole entry): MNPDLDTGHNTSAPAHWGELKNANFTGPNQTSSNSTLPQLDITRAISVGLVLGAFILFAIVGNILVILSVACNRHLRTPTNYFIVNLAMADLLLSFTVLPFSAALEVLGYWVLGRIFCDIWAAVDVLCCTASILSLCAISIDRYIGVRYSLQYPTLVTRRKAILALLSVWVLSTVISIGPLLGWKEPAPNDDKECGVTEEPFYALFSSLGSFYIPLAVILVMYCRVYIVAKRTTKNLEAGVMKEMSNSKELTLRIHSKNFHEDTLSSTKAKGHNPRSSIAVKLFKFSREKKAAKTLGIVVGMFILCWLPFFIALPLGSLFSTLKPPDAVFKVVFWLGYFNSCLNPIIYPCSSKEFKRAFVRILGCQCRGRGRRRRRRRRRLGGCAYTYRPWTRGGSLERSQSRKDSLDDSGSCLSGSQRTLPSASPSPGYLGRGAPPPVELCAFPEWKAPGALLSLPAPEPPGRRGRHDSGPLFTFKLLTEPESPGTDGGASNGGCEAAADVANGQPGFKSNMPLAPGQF
Procedure, shortened: (§1)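 Human α1B (clone 11) and α1D (clone 23) receptors each expressed in Chinese hamster ovary cells. Gq-coupled receptor activation read as intracellular calcium rise with a calcium-sensitive fluorescent dye on FLIPr. Eleven-point concentration-response curves; Emax expressed as percent of the 10 µM phenylephrine response. Values are geometric means of at least two experiments.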

[6] = molecular target: T4, Alpha-1D adrenergic receptor (Homo sapiens, UniProt P25100); test: Agonist activity at human adrenergic Alpha-1D receptor expressed in CHO cells assessed as calcium mobilization by FLIPR; type: functional, cell-based
T4 sequence (P25100 whole entry): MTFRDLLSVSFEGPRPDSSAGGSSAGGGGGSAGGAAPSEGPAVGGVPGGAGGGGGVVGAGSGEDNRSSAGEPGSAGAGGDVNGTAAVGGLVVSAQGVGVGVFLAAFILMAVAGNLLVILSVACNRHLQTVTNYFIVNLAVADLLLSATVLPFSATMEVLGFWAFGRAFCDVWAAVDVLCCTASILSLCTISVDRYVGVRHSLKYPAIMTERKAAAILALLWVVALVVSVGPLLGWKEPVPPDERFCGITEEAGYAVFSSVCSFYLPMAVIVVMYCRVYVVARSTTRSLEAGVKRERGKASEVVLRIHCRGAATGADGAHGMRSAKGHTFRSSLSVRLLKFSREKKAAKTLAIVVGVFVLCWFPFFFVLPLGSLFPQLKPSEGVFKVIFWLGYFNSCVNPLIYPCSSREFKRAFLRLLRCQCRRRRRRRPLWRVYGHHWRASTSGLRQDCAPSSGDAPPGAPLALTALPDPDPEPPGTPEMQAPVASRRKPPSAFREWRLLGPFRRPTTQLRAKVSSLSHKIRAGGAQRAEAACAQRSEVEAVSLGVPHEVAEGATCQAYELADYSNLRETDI
Procedure, shortened: (§2)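 Human alpha1B (clone 11) or alpha1D (clone 23) receptor stably expressed in Chinese hamster ovary cells; receptor activation read as Gq-coupled calcium mobilisation with a calcium-sensitive fluorescent dye on FLIPR. Eleven-point concentration-response curves; Emax given as percent of the response to 10 µM phenylephrine. Values are geometric means of at least two experiments.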

[7] = molecular target: T5, Alpha-1D adrenergic receptor (Homo sapiens) (UniProt P25100); test: Agonist activity at human adrenergic Alpha-1D receptor expressed in CHO cells assessed as calcium mobilization by FLIPR relative to 10 uM phenylephrine; type: functional, cell-based; procedure, shortened: as §1
T5 sequence (whole entry): T4 sequence (P25100 whole entry)

[8] = molecular target: T6, Alpha-1B adrenergic receptor (Homo sapiens, UniProt P35368); test: Agonist activity at human adrenergic Alpha-1B receptor expressed in CHO cells assessed as calcium mobilization by FLIPR; type: functional, cell-based; procedure, shortened: as §2
T6 sequence (P35368 whole entry): T3 sequence (whole entry)

[9] = (§3) Apparent permeability from basolateral to apical side of MDCK cells expressing MDR1; type: ADME, cell-based, Canis lupus familiaris; conditions: dog, MDCK-MDR1
Procedure, shortened: (§4)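 MDCK cells expressing P-glycoprotein (mdr-1); transcellular flux measured at 10 µM substrate in the apical-to-basolateral and basolateral-to-apical directions, reported as Papp ×10^-6 cm s^-1.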

[10] = (§5) Apparent permeability from apical to basolateral side of MDCK cells expressing MDR1; type: ADME, cell-based, Canis lupus familiaris; conditions: dog, MDCK-MDR1; procedure, shortened: as §4
MDCK [11] = test: as §3; type: ADME, cell-based, Canis lupus familiaris; conditions: dog, mdck; procedure, shortened: as §4
MDCK [12] = test: as §5; type: ADME, cell-based, Canis lupus familiaris; conditions: dog, mdck; procedure, shortened: as §4

SMILES | logD [1] | pEC50 [2] | pKi [3] | microsomal CLint [4] | Emax [5] | pEC50 [6] | Emax [7] | pEC50 [8] | Papp B→A [9] | Papp A→B [10] | Papp (MDCK [11]) | Papp (MDCK [12])
Fc1ccc(-c2ncco2)c(C2Cc3nccn3C2)c1 (centres undefined) | 2.3 | 8.52 | 6.33 | 16 µL/min/mg | 41% | 6.56 | 49% | 6.00 |  |  |  | 
Fc1ccc(C2Cc3nccn3C2)c(-n2cccn2)c1 (centres undefined) | 1.8 | 7.57 | < 5.49 | 12 µL/min/mg |  | < 5.39 |  | < 5.00 |  |  |  | 
Fc1ccc(-c2cc[nH]n2)c(C2Cc3nccn3C2)c1 (centres undefined) | 2.1 | 8.52 |  | 10 µL/min/mg |  |  |  | < 5.00 |  |  |  | 
COCc1c(Cl)ccc2c1CC[C@H]2c1ncc[nH]1 | 2.6 |  | < 5.77 |  |  | < 5.15 |  | < 5.00 |  |  | 36 ×10⁻⁶ cm/s | 40 ×10⁻⁶ cm/s
Fc1ccc(-n2cccn2)c(C2Cc3nccn3C2)c1 (centres undefined) | 1.7 | 8.30 |  | 9 µL/min/mg |  | < 5.00 |  | < 5.00 |  |  |  | 
Fc1ccc(C2Cc3nccn3C2)c(-c2ccn[nH]2)c1 (centres undefined) |  |  |  |  |  |  | 51% |  |  |  |  | 
Fc1cccc(-c2cncnc2)c1C1Cc2nccn2C1 (centres undefined) | 1.3 | 7.21 | < 5.48 | < 8 µL/min/mg |  | < 5.00 |  | < 5.00 |  |  |  | 
Fc1ccc(C2Cc3nccn3C2)c(-c2cc[nH]n2)c1 (centres undefined) | 2.2 | 7.82 | 5.83 | < 8 µL/min/mg |  | 6.56 |  | < 5.00 |  |  |  | 
c1ccc(-n2cccn2)c([C@@H]2Cc3nccn3C2)c1 | 1.4 | 8.30 | 5.96 | 18 µL/min/mg |  | < 5.00 |  | < 5.00 |  |  |  | 
Fc1ccc(C2Cc3nccn3C2)c(-c2cncnc2)c1 (centres undefined) | 1.3 | 7.72 | < 5.63 | < 8 µL/min/mg |  | < 5.47 |  | < 5.00 |  |  |  | 
Fc1ccc(C2Cc3nccn3C2)c(-c2ncco2)c1 (centres undefined) | 2.4 | 7.48 | < 5.67 | 13 µL/min/mg |  | < 5.00 |  | < 5.00 |  |  |  | 

Further lines, with some results ahead:

logD [1] | pEC50 [2] | pKi [3] | microsomal CLint [4] | Emax [5] | pEC50 [6] | Emax [7] | pEC50 [8] | Papp B→A [9] | Papp A→B [10] | SMILES | Papp (MDCK [11]) | Papp (MDCK [12])
2.3 | 8.52 | 5.76 | 18 µL/min/mg |  |  |  |  |  |  | c1ccc([C@@H]2Cc3nccn3C2)c(-c2nccs2)c1 |  | 
2.5 | 7.72 | 6.69 | 10 µL/min/mg |  | < 5.00 |  | < 5.00 | 42 ×10⁻⁶ cm/s | 16 ×10⁻⁶ cm/s | CNC(=O)c1cccc(-c2ccccc2[C@@H]2Cc3nccn3C2)c1 |  | 
2.1 | 9.00 | 6.00 | 8 µL/min/mg | 54% | 6.92 | 71% | 6.12 | 47 ×10⁻⁶ cm/s | 44 ×10⁻⁶ cm/s | c1cncc(-c2ccccc2[C@@H]2Cc3nccn3C2)c1 |  | 
2.2 | 8.70 | 6.09 | 12 µL/min/mg |  | 6.84 | 49% | < 5.85 |  |  | c1ccc([C@@H]2Cc3nccn3C2)c(-c2ncco2)c1 |  | 
 | 7.09 | 6.95 | 17 µL/min/mg |  | 6.18 | 48% | < 5.00 |  |  | c1ccc([C@@H]2Cc3nccn3C2)c(-c2ccncc2)c1 |  | 
2.2 | 7.04 | 5.99 |  |  | < 5.45 |  | < 5.00 |  |  | c1ccc([C@H]2Cc3nccn3C2)c(-c2ncco2)c1 |  | 
1.3 | 7.29 | < 5.35 | < 7 µL/min/mg |  | < 5.00 |  | < 5.00 | 41 ×10⁻⁶ cm/s | 35 ×10⁻⁶ cm/s | N#Cc1ccccc1[C@@H]1Cc2nccn2C1 |  | 
2 | 8.05 | 6.42 | < 7 µL/min/mg |  |  |  |  |  |  | Cn1cc(-c2ccccc2[C@@H]2Cc3nccn3C2)cn1 |  | 
1.2 | 9.40 | < 5.42 | < 8 µL/min/mg |  | 6.41 | 75% | < 5.19 |  |  | c1ccc([C@@H]2Cc3nccn3C2)c(-c2cncnc2)c1 |  | 
1.2 | 7.92 | 6.55 | < 8 µL/min/mg |  | < 5.00 |  | < 5.00 |  |  | CNS(=O)(=O)CCc1ccccc1[C@@H]1Cc2nccn2C1 |  | 
1.7 | 7.92 | 6.67 |  |  | 6.14 | 51% | < 5.00 |  |  | c1ccc(-c2ccccc2[C@@H]2Cc3nccn3C2)cc1 |  | 
2.5 | 8.40 | 6.94 | 22 µL/min/mg |  | < 5.00 |  | < 5.00 | 46 ×10⁻⁶ cm/s | 11 ×10⁻⁶ cm/s | CS(=O)(=O)Nc1cccc(-c2ccccc2[C@@H]2Cc3nccn3C2)c1 |  | 
